ChEMBL document CHEMBL1123878, “Potential antitumor agents. 50. In vivo solid-tumor activity of derivatives of N-[2-(dimethylamino)ethyl]acridine-4-carboxamide” (J Med Chem, 1987)
pIC50: −log10 of the molar value.

Experiments:
P388 = experiment: (§1) Percentage increase in life span of tumor bearing animals compared to non treated, tumor-bearing controls when treated at the optimal dose of 20 mg/kg/day intraperitoneally; format: functional; conditions: Mus musculus, P388, ip; route intraperitoneal
[1] = system: Lewis lung carcinoma cell line; experiment: as §1; format: functional; conditions: Mus musculus, ip, route intraperitoneal
L1210 = experiment: Inhibition murine leukemia L1210 cell growth in culture; format: functional, cell-based; conditions: Mus musculus
How it was run: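 IC50 is the drug concentration, in nM, that inhibits growth of the cultured cell line by 50%.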

[2] = Lipophilicity index (Rm) (HPLC); format: physicochemical

Compound CN(C)CCNC(=O)c1cccc2cc3cccc(Cl)c3nc12.Cl.Cl has an ILS at 20 mg/kg/day (P388) of 91%, an ILS at 20 mg/kg/day [1] of 92% and a pIC50 (L1210) of 8.16. For the same compound, the Rm [2] was -0.21.
